In ChEMBL document CHEMBL5385937:
Calls of active or inactive are those of the source. The rule behind the calls is not given here.

How the values were obtained:
[1] = target: T1, Bifunctional epoxide hydrolase 2 (Homo sapiens) (UniProt P34913); settings: HAP1, dose 500.0 nM
T1 sequence (whole entry): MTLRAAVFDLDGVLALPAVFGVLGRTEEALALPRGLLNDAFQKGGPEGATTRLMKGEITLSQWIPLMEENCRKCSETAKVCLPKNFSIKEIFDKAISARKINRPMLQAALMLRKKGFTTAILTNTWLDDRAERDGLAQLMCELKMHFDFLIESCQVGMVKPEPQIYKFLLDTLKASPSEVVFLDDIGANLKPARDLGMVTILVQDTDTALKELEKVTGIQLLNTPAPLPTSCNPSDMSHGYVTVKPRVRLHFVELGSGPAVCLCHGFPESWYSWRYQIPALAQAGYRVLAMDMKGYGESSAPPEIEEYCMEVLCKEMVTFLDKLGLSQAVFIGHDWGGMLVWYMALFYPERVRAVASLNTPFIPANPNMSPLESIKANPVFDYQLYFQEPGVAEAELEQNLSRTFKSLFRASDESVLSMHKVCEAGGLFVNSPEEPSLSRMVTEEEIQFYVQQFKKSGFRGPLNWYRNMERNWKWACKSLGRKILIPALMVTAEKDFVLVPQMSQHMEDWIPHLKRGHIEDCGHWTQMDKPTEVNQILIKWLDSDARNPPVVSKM

[2] = target: Indoleamine 2,3-dioxygenase 1 (Homo sapiens) (UniProt P14902); assay: Inhibition of IDO1 in human BXPC-3 cells assessed as reduction in IFNgamma induced kynurenine level at 10 uM incubated for 48 hrs by LC-MS analysis; format: cell-based
Indoleamine 2,3-dioxygenase 1 (Homo sapiens), sequence (P14902 whole entry, looked up): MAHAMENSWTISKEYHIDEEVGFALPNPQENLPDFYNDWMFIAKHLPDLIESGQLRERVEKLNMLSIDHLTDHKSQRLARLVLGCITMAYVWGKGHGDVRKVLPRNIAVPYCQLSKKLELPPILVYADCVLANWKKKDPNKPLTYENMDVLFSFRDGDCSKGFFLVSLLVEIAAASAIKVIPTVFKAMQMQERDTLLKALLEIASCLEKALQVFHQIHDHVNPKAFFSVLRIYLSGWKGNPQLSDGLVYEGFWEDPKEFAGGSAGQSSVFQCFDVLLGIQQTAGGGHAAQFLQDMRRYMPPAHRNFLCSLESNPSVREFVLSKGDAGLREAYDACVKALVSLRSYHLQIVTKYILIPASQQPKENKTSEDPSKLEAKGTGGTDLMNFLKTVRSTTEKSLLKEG
How it was run: (§1)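 BxPC-3 cells were seeded at 20,000/well in phenol-red-free medium. After 24 h, 50 ng/mL IFN-γ and 380 μM Trp were added together with compound for 48 h. Supernatant was acidified with trichloroacetic acid (7% final), kept 15 min at room temperature and centrifuged. Kyn and Trp were quantified by HPLC-MS/MS.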

[3] = target: Indoleamine 2,3-dioxygenase 1 (Homo sapiens) (UniProt P14902); assay: Inhibition of IDO1 in human BXPC-3 cells assessed as increase in Trp level at 10 uM incubated for 48 hrs in presence of IFNgamma by LC-MS analysis; format: cell-based
How it was run: as §1

[4] = target: Indoleamine 2,3-dioxygenase 1 (Homo sapiens) (UniProt P14902); assay: Inhibition of recombinant human IDO1 expressed in Escherichia coli BL21(DE3) preincubated for 40 mins followed by Trp addition and measured after 60 mins by LC-MS analysis; settings: time 100.0 min
[5] = target: Indoleamine 2,3-dioxygenase 1 (Homo sapiens) (UniProt P14902); assay: Inhibition of IDO1 in HEK293T cells assessed as reduction in IFNgamma induced IDO1 protein expression incubated for 48 hrs; format: cell-based
[6] = target: Indoleamine 2,3-dioxygenase 1 (Homo sapiens) (UniProt P14902); assay: Inhibition of IDO1 in human HeLa cells assessed as reduction in IFNgamma induced IDO1 mRNA expression level incubated for 24 hrs by qPCR analysis; format: cell-based
How it was run: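 HeLa cells were plated at 250,000/well and grown 24 h, then treated with 50 ng/mL IFN-γ plus compound for 24 h. Total RNA was extracted with on-column DNase digestion, and cDNA was made from 800 ng RNA. IDO1 mRNA was quantified by qPCR; mean ± SD, n = 3.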

[7] = target: Indoleamine 2,3-dioxygenase 1 (Homo sapiens) (UniProt P14902); assay: Inhibition of IDO1 in human HeLa cells assessed as reduction in IFNgamma induced IDO1 protein expression level incubated for 24 hrs by immunoblotting analysis; format: cell-based
How it was run: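 HeLa cells were plated at 250,000/well and grown 24 h, then exposed to 50 ng/mL IFN-γ and compound for 24 h. Cells were lysed in Laemmli buffer and 20–100 μg protein was resolved on 10% gels. Blots were probed with anti-IDO1 (1:5,000) and IRDye secondaries. IDO1 was normalized to vinculin; mean ± SD, n = 4.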

[8] = target: Indoleamine 2,3-dioxygenase 1 (Homo sapiens) (UniProt P14902); assay: Inhibition of IDO1 in human BXPC-3 cells assessed as reduction in IFNgamma induced Trp level at 5 uM pretreated with IFNgamma for 24 hrs followed by compound addition for 30 mins prior to Trp addition and measured after 30 mins by HPLC-MS/MS analysis; format: cell-based; settings: time 25.0 hrs
How it was run: (§2)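 BxPC-3 cells were kept in Trp-free RPMI for 48 h, then given 50 ng/mL IFN-γ with starvation continued another 24 h. Medium was replaced by Trp-free medium containing compound for 30 min. 50 μM Trp was then added for 30 min. Supernatant Trp was measured by HPLC-MS/MS after 7% trichloroacetic acid precipitation; mean ± SD, n = 3.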

[9] = target: Indoleamine 2,3-dioxygenase 1 (Homo sapiens) (UniProt P14902); assay: Inhibition of IDO1 in human BXPC-3 cells assessed as reduction in IFNgamma induced Trp level at 5 mM pretreated with IFNgamma for 24 hrs followed by compound addition for 30 mins prior to Trp addition and measured after 30 mins by HPLC-MS/MS analysis; format: cell-based; settings: time 25.0 hrs
How it was run: as §2

For `NS(=O)(=O)NCCNc1nonc1/C(=N/O)Nc1ccc(F)c(Br)c1`, the inhibition [1] was “Active”.

With `O=C(c1cn(CCOc2ccc3c(c2)OCO3)c2ccc(Br)cc12)C(F)(F)F` the inhibition [2] was “Active”, the inhibition [3] was “Dose-Dependent Effect” and the inhibition [4] was “inactive”.

With `O=C(Cn1cc(C(=O)C(F)(F)F)c2cc(Br)ccc21)NC1CCCCCC1` the inhibition [4] was “inactive”, the inhibition [5] was “inactive” and the inhibition [6] was “inactive”. The inhibition [7] was “inactive” and the inhibition [8] was “inactive”.

`CC(C)C[C@H](N)C(=O)O` was tested, and the inhibition [9] was “Active”.
